One assay has as its system SpLeuRS-MmLinker. Briefly: Aminoacylation by SpLeuRS-MmLinker chimeric mutant. The settings on record: 50 μM ZCL039. The assay is classed as biochemical, Streptococcus pneumoniae. The gist of the method:
(§1)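 Aminoacylation at 37°C, started with 4 mM ATP. Point mutants were made by site-directed mutagenesis. The MmLinker chimera has CP1 Lys226–Thr411 replaced by a nonapeptide. Means of three independent experiments.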

The target of a further assay is T1, SpLeuRS D344A (Streptococcus pneumoniae serotype 4, UniProt Q97SS0, D344A).
T1 sequence (Q97SS0 1-833 D344A): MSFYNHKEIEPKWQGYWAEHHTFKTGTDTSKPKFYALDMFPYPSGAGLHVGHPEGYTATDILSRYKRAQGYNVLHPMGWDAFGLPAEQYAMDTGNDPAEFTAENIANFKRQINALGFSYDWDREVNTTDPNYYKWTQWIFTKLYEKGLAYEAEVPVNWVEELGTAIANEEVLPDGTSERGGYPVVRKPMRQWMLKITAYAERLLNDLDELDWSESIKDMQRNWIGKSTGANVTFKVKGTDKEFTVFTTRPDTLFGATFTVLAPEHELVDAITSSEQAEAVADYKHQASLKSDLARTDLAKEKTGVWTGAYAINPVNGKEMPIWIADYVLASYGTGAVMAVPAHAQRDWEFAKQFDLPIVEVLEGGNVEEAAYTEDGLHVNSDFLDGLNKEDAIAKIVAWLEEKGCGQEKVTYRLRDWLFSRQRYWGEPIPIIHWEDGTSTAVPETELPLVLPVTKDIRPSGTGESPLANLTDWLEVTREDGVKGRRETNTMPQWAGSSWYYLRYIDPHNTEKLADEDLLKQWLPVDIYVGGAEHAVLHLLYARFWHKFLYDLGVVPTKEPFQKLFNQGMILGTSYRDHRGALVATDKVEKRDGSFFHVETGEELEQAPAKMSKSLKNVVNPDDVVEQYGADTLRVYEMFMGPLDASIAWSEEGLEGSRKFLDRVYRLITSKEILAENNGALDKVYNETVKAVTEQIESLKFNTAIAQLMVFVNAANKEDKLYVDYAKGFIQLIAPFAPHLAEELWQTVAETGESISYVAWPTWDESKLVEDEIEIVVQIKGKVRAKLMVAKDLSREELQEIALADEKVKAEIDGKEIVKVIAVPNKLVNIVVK
Description: Aminoacylation by SpLeuRS D344A mutant. The assay is classed as biochemical. The following applies: 50 μM ZCL039. The gist of the method: as §1

Assay [1] concerns the target T2, SpLeuRS (Streptococcus pneumoniae serotype 4, UniProt Q97SS0).
T2 sequence (Q97SS0 1-833): T1 sequence (Q97SS0 1-833 D344A) with A344D
Description: Post-transfer editing. The assay is classed as biochemical. The following applies: 5 or 50 μM ZCL039, 1 μM [3H]Met-SptRNALeu. Put shortly:
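Enzyme and test compound were preincubated 20 min. Substrate was mischarged with the EcLeuRS-D345A editing mutant (30 min, 37°C), then acid-phenol extracted. Controls: DMSO, and no-enzyme spontaneous hydrolysis. Means of three experiments.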

The target of assay [2] is T2, SpLeuRS. Description: Inhibitory kinetics of SpLeuRS aminoacylation. The assay is classed as biochemical. The following applies: for Ki: 2 nM SpLeuRS. Put shortly: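 Test compound at 0, 2 or 8 μM. Substrate-velocity data were linearized by reciprocal fitting into Lineweaver-Burk plots to derive kinetic constants and inhibition mode.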
The next assay relates to E. coli. Briefly: Broth microdilution MIC, E. coli. The assay is classed as cell-based. The following applies: Escherichia coli. Put shortly: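 Broth microdilution per CLSI M7-A7 in Mueller Hinton broth. About […] E. coli was exposed to serial test-compound dilutions for 24 h at 37°C. MIC was the lowest concentration suppressing visible growth. Ampicillin was used to monitor susceptibility.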
On the technique in general: Broth dilution looks for growth in wells or tubes with falling amounts of substance.

Residue numbers refer to the chain shown, from its start. Values after ≈ are worked out from the molar mass of the structure shown. Like-named read-outs stand apart in the source and are kept apart here.

By Ki is commonly meant a measure of affinity in units of concentration, obtained from inhibition or displacement. For orientation: MIC means the lowest concentration found to suppress growth.

Consider `OB1OCc2ccc(C(O)c3ccccc3)cc21` (stereo not drawn) [ZCL039, [6-(1-phenyl-1-hydroxylmethyl)]-1,3-dihydro-1-hydroxy-2,1-benzoxaborole], for which the “Effect on tRNA charging activity of SpLeuRS-MmLinker” value in the assay with SpLeuRS-MmLinker is on record as “not affected”. In addition, the “Effect of D344A mutation on sensitivity of SpLeuRS to ZCL039” value at SpLeuRS D344A is “reduced the sensitivity”. For the same molecule, at SpLeuRS [1], the “Effect on hydrolysis of mischarged Met-SptRNALeu (editing)” value is given as “severely block”. The “kcat of SpLeuRS, substrate ATP” value at SpLeuRS [2] (+2 μM ZCL039) came to 6.35 ± 0.65 s⁻¹; on SpLeuRS [2] (+8 μM ZCL039), 2.80 ± 0.32 s⁻¹. Moreover, the results for the “kcat of SpLeuRS, substrate Leu” value at SpLeuRS [2] (+2 μM ZCL039) and on SpLeuRS [2] (+8 μM ZCL039) were 6.44 ± 0.55 s⁻¹ and 2.61 ± 0.16 s⁻¹, respectively. Further, the results for the “kcat of SpLeuRS, substrate SptRNALeu” value at SpLeuRS [2] (+2 μM ZCL039) and on SpLeuRS [2] (+8 μM ZCL039) were 6.62 ± 0.48 s⁻¹ and 2.89 ± 0.24 s⁻¹, respectively. Further, the Ki at SpLeuRS [2] (substrate ATP) was 2630 ± 260 nM; on SpLeuRS [2] (substrate Leu), 2650 ± 220 nM. For the same molecule, on SpLeuRS [2] (Km unaffected, maximum rates decreased), the “Mode of inhibition with respect to ATP and Leu” value is “noncompetitive”. For the same molecule, the “Mode of inhibition with regard to tRNALeu” value at SpLeuRS [2] (apparent Km and rate both reduced) is listed as “uncompetitive”. Also, the MIC in the assay on E. coli (24 h, read-out: MIC, Bacteria, E. coli) was found to be 60 µg/mL (≈ 250 µM); in the assay with E. coli (read-out: MIC, E. coli strains containing pET30a) it was 60 µg/mL (≈ 250 µM).

For the origin of these results see publication PMC3747510 (Scientific Reports, 2013).
